Results taken from ChEMBL document CHEMBL4049446 (J Med Chem, 2017).
pIC50, pKi: −log10 of the molar value.

What was measured:
[1] = Inhibition of HIV1 protease expressed in Escherichia coli using 2-aminobenzoyl-Thr-Ile-Nle-Phe(p-N02)-Gln-Arg-NH as substrate preincubated for 5 to 10 mins followed by substrate addition measured after 1 hr by fluorescence assay; design: species or system Human immunodeficiency virus 1
[2] = test system: Human immunodeficiency virus 1; assay: Antiviral activity against HIV1 Lai infected in human MT2 cells; type: functional, cell-based; conditions: Human immunodeficiency virus 1, M:B_Lai
[3] = test system: Human immunodeficiency virus 1; assay: Antiviral activity against wild type HIV1 NL4-3 infected in human MT4 cells assessed as reduction in p24 Gag protein production after 7 days by chemiluminescent enzyme immunoassay; type: functional, cell-based; conditions: Human immunodeficiency virus 1, NL4-3, MT4, 168 h
[4] = test system: Human immunodeficiency virus 1; assay: (§1) Antiviral activity against darunavir-resistant HIV1 derived from 20 passages harboring protease L10I/I15V/K20R/L24I/V32I/M36I/M46L/L63P/V82A/L89M mutant infected in human MT4 cells assessed as reduction in p24 Gag protein production after 7 days by chemiluminescent enzyme immunoassay; type: functional, cell-based; conditions: Human immunodeficiency virus 1, MT4, 168 h
How it was run: (§2)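 MT-4 cells (1×10^4) exposed to 50 TCID50 of wild-type HIV-1 NL4-3 or DRV-selected variants (20, 30 or 51 passages) and cultured with various inhibitor concentrations. IC50 read by p24 assay. Run in triplicate; mean ± 1 standard deviation from three independent experiments.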

[5] = test system: Human immunodeficiency virus 1; assay: Antiviral activity against darunavir-resistant HIV1 derived from 30 passages harboring protease L10I/I15V/K20R/L24I/V32I/M36I/M46L/L63P/K70R/V82A/I84V/L89M mutant infected in human MT4 cells assessed as reduction in p24 Gag protein production after 7 days by chemiluminescent enzyme immunoassay; type: functional, cell-based; conditions: Human immunodeficiency virus 1, MT4, 168 h; how it was run: as §2
[6] = test system: Human immunodeficiency virus 1; assay: as §1, with “51” for “20”, “L10I/I15V/K20R/L24I/V32I/L33F/M36I/M46L/I54M/L63P/K70Q/V82I/I84V/L89M” for “L10I/I15V/K20R/L24I/V32I/M36I/M46L/L63P/V82A/L89M”; type: functional, cell-based; conditions: Human immunodeficiency virus 1, MT4, 168 h
[7] = test system: Human immunodeficiency virus 1; assay: Ratio of IC50 for darunavir-resistant HIV1 derived from 20 passages harboring protease L10I/I15V/K20R/L24I/V32I/M36I/M46L/L63P/V82A/L89M mutant infected in human MT4 cells to IC50 for wild type HIV1 NL4.3 infected in human MT4 cells; type: functional
How it was run: (§3)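 Fold change is the IC50 against each resistant variant divided by the IC50 against wild-type HIV-1 NL4-3, measured in the same triplicate antiviral assays (three independent experiments).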

[8] = test system: Human immunodeficiency virus 1; assay: Ratio of IC50 for darunavir-resistant HIV1 derived from 30 passages harboring protease L10I/I15V/K20R/L24I/V32I/M36I/M46L/L63P/K70R/V82A/I84V/L89M mutant infected in human MT4 cells to IC50 for wild type HIV1 NL4.3 infected in human MT4 cells; type: functional; how it was run: as §3
[9] = test system: Human immunodeficiency virus 1; assay: Ratio of IC50 for darunavir-resistant HIV1 derived from 51 passages harboring protease L10I/I15V/K20R/L24I/V32I/L33F/M36I/M46L/I54M/L63P/K70Q/V82I/I84V/L89M mutant infected in human MT4 cells to IC50 for wild type HIV1 NL4.3 infected in human MT4 cells; type: functional; how it was run: as §3
[10] = test system: Human immunodeficiency virus 1; assay: Antiviral activity against amprenavir-resistant HIV1 NL4-3 harboring protease L10F/V32I/L33F/M46L/I54M/A71V mutant infected in human MT4 cells assessed as reduction in p24 Gag protein production after 7 days by chemiluminescent enzyme immunoassay; type: functional, cell-based; conditions: Human immunodeficiency virus 1, NL4-3, MT4, 168 h
How it was run: (§4)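 Variants are HIV-1 NL4-3 selected in vitro under protease inhibitors: APV, ATV, IDV, LPV, NFV and SQV at 5 µM, TPV at 15 µM. Assays run in triplicate; IC50 given as mean ± 1 standard deviation from three independent experiments.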

[11] = test system: Human immunodeficiency virus 1; assay: Antiviral activity against tipranavir-resistant HIV1 NL4-3 harboring protease L10I/L33I/M36I/M46I/I54V/K55R/I62V/L63P/A71V/G73S/V82T/L90M/I93L mutant infected in human MT4 cells assessed as reduction in p24 Gag protein production after 7 days by chemiluminescent enzyme immunoassay; type: functional, cell-based; conditions: Human immunodeficiency virus 1, NL4-3, MT4, 168 h; how it was run: as §4
[12] = test system: Human immunodeficiency virus 1; assay: Ratio of IC50 for saquinavir-resistant HIV1 NL4-3 harboring protease L10I/N37D/G48V/I54V/L63P/G73C/I84V/L90M mutant infected in human MT4 cells to IC50 for wild type HIV1 NL4.3 infected in human MT4 cells; type: functional; how it was run: as §3
[13] = test system: Human immunodeficiency virus 1; assay: Antiviral activity against lopinavir-resistant HIV1 NL4-3 harboring protease L10F/V32I/M46I/I47A/A71V/I84V mutant infected in human MT4 cells assessed as reduction in p24 Gag protein production after 7 days by chemiluminescent enzyme immunoassay; type: functional, cell-based; conditions: Human immunodeficiency virus 1, NL4-3, MT4, 168 h; how it was run: as §4
[14] = test system: Human immunodeficiency virus 1; assay: Antiviral activity against nelfinavir-resistant HIV1 NL4-3 harboring protease L10F/K20T/D30N/K45I/A71V/V77I mutant infected in human MT4 cells assessed as reduction in p24 Gag protein production after 7 days by chemiluminescent enzyme immunoassay; type: functional, cell-based; conditions: Human immunodeficiency virus 1, NL4-3, MT4, 168 h; how it was run: as §4
[15] = test system: Human immunodeficiency virus 1; assay: Antiviral activity against saquinavir-resistant HIV1 NL4-3 harboring protease L10I/N37D/G48V/I54V/L63P/G73C/I84V/L90M mutant infected in human MT4 cells assessed as reduction in p24 Gag protein production after 7 days by chemiluminescent enzyme immunoassay; type: functional, cell-based; conditions: Human immunodeficiency virus 1, NL4-3, MT4, 168 h; how it was run: as §4
[16] = test system: Human immunodeficiency virus 1; assay: Antiviral activity against indinavir-resistant HIV1 NL4-3 harboring protease L10F/L24I/M46I/I54V/L63P/A71V/G73S/V82T mutant infected in human MT4 cells assessed as reduction in p24 Gag protein production after 7 days by chemiluminescent enzyme immunoassay; type: functional, cell-based; conditions: Human immunodeficiency virus 1, NL4-3, MT4, 168 h; how it was run: as §4
[17] = test system: Human immunodeficiency virus 1; assay: Antiviral activity against atazanavir-resistant HIV1 NL4-3 harboring protease L23I/E34Q/K43I/M46I/I50L/G51A/L63P/A71V/V82A/T91A mutant infected in human MT4 cells assessed as reduction in p24 Gag protein production after 7 days by chemiluminescent enzyme immunoassay; type: functional, cell-based; conditions: Human immunodeficiency virus 1, NL4-3, MT4, 168 h; how it was run: as §4
[18] = test system: Human immunodeficiency virus 1; assay: Ratio of IC50 for amprenavir-resistant HIV1 NL4-3 harboring protease L10F/V32I/L33F/M46L/I54M/A71V mutant infected in human MT4 cells to IC50 for wild type HIV1 NL4.3 infected in human MT4 cells; type: functional; how it was run: as §3
[19] = test system: Human immunodeficiency virus 1; assay: Ratio of IC50 for lopinavir-resistant HIV1 NL4-3 harboring protease L10F/V32I/M46I/I47A/A71V/I84V mutant infected in human MT4 cells to IC50 for wild type HIV1 NL4.3 infected in human MT4 cells; type: functional; how it was run: as §3
[20] = test system: Human immunodeficiency virus 1; assay: Ratio of IC50 for indinavir-resistant HIV1 NL4-3 harboring protease L10F/L24I/M46I/I54V/L63P/A71V/G73S/V82T mutant infected in human MT4 cells to IC50 for wild type HIV1 NL4.3 infected in human MT4 cells; type: functional; how it was run: as §3
[21] = test system: Human immunodeficiency virus 1; assay: Ratio of IC50 for nelfinavir-resistant HIV1 NL4-3 harboring protease L10F/K20T/D30N/K45I/A71V/V77I mutant infected in human MT4 cells to IC50 for wild type HIV1 NL4.3 infected in human MT4 cells; type: functional; how it was run: as §3
[22] = test system: Human immunodeficiency virus 1; assay: Ratio of IC50 for atazanavir-resistant HIV1 NL4-3 harboring protease L23I/E34Q/K43I/M46I/I50L/G51A/L63P/A71V/V82A/T91A mutant infected in human MT4 cells to IC50 for wild type HIV1 NL4.3 infected in human MT4 cells; type: functional; how it was run: as §3
[23] = test system: Human immunodeficiency virus 1; assay: Ratio of IC50 for tipranavir-resistant HIV1 NL4-3 harboring protease L10I/L33I/M36I/M46I/I54V/K55R/I62V/L63P/A71V/G73S/V82T/L90M/I93L mutant infected in human MT4 cells to IC50 for wild type HIV1 NL4.3 infected in human MT4 cells; type: functional; how it was run: as §3

Compound	pKi [1]	pIC50 [2]	pIC50 [3]	pIC50 [4]	pIC50 [5]	pIC50 [6]	Ratio IC50 [7]	Ratio IC50 [8]	Ratio IC50 [9]	pIC50 [10]	pIC50 [11]	Ratio IC50 [12]	pIC50 [13]	pIC50 [14]	pIC50 [15]	pIC50 [16]	pIC50 [17]	Ratio IC50 [18]	Ratio IC50 [19]	Ratio IC50 [20]	also measured
CC(C)CN(C[C@@H](O)[C@H](Cc1ccccc1)NC(=O)O[C@H]1C2CO[C@H]3OCC1C3C2)S(=O)(=O)c1ccc(N)cc1 (some centres not stated)	10.89	8.55	8.48	7.52	6.47	< 6.00	9	103	>303												
COc1ccc(S(=O)(=O)N(CC(C)C)C[C@@H](O)[C@H](Cc2ccccc2)NC(=O)O[C@H]2C3CO[C@H]4OCC2C4C3)cc1 (some centres not stated)	10.85	8.57																			
CC(C)(C)NC(=O)[C@@H]1C[C@@H]2CCCC[C@@H]2CN1C[C@@H](O)[C@H](Cc1ccccc1)NC(=O)[C@H](CC(N)=O)NC(=O)c1ccc2ccccc2n1		7.68																			
COc1ccc(S(=O)(=O)N(CC(C)C)C[C@@H](O)[C@H](Cc2ccccc2)NC(=O)O[C@@H]2C3CO[C@H]4OCC2C4C3)cc1 (some centres not stated)	7.97	< 6.00																			
COC(=O)N[C@H](C(=O)N[C@@H](Cc1ccccc1)[C@@H](O)CN(Cc1ccc(-c2ccccn2)cc1)NC(=O)[C@@H](NC(=O)OC)C(C)(C)C)C(C)(C)C [ATAZANAVIR]			8.38							8.42	< 6.00	121	7.35	7.77	6.29	7.21	< 6.00	0.9	11	15	Ratio IC50 [21]: 4; Ratio IC50 [22]: >238; Ratio IC50 [23]: >238
CC(C)CN(C[C@@H](O)[C@H](Cc1ccccc1)NC(=O)O[C@H]1CO[C@H]2OCC[C@H]21)S(=O)(=O)c1ccc2nc(NC3CC3)sc2c1	11.00	8.72	8.70	8.11	7.52	6.32	4	15	240												
CC(C)CN(C[C@@H](O)[C@H](Cc1ccccc1)NC(=O)O[C@H]1C2CO[C@H]3OCC1C3C2)S(=O)(=O)c1ccc2nc(NC3CC3)sc2c1 (some centres not stated)	10.40	9.59	9.41	9.77	8.74	7.46	0.4	5	90	9.57	10.24	0.08	11.59	10.55	10.52	10.92	9.72	0.7	0.007	0.03	Ratio IC50 [21]: 0.07; Ratio IC50 [22]: 0.5; Ratio IC50 [23]: 0.15
Cc1cccc(C)c1OCC(=O)N[C@@H](Cc1ccccc1)[C@@H](O)C[C@H](Cc1ccccc1)NC(=O)[C@H](C(C)C)N1CCCNC1=O [LOPINAVIR]			7.70	< 6.00	< 6.00	< 6.00	>50	>50	>50	6.51	< 6.00	>50	< 6.00	7.38	< 6.00	6.77	6.48	16	>50	9	Ratio IC50 [21]: 2; Ratio IC50 [22]: 17; Ratio IC50 [23]: >50
